# Paper PMC5562219 (Theranostics, 2017)
# Tests used:
# [1] = tested on: primary cultured cortical neurons; assay: CCK-8 assay on neuronal cultures; format: cell-based, mouse; details: CCK-8, neuronal cultures treated with different dilutions of the probes for 24 h
# [2] = tested on: MHC-I molecules in ischemic brain; assay: In vivo and ex vivo NIRF imaging in photothrombotic stroke mice; set-up: species or system mouse
# How it was run: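 Photothrombotic stroke in male C57BL/6 mice (6 weeks old), with brains illuminated 15 min and lesions confirmed by T2 MRI at 24 h. Cy5.5-labelled probe or scrambled control probe given i.v. via tail vein (10 nM, 200 μL PBS pH 7.4). Serial brain NIRF imaging 1–24 h (ex 675 nm, em 695 nm long pass). TBR taken as ischemic/contralateral hemisphere. Brain, heart, spleen, liver, kidney and lung then imaged ex vivo; n=6, mean±SEM.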
substance,measurement,setting,value
K(Cy5.5)ALYNFATM [Cy5.5-H2BP],cytotoxicity to neurons,[1],low cytotoxicity
same,ex vivo NIRF signal intensity in the kidney,"[2]; 24 h after injection of the probe, suggests excretion mainly via the kidney",high signal intensity
same,"target background ratio (TBR), ischemic/contralateral hemisphere","[2]; 24 h after probe administration, compared with Cy5.5-H2CP probe, n=6 per group",significantly enhanced
same,TBR values in brain versus other organs,"[2]; ex vivo NIRF images, brain, heart, liver, spleen, lung, kidney, n=6",significantly higher in the brain than in other organs
same,time of peak NIRF signal intensity post-injection,"[2]; photothrombosis model mice, tail vein injection, 10 nM, 200 μL in PBS pH 7.4",approximately 8 h
